Activity calls are given as the source filed them. The calls are words filed in the database; no cut-off is given here.
Columns and labels:
[1] = Photophysical property of the compound assessed as fluorescence quantum yield; assay type: physicochemical
[2] = system: AD293; assay: Effect on morphological changes in human AD293 cells at 10 uM; assay type: functional, cell-based
Method in brief: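 AD293 cells treated with 10 μM compound, followed by LED irradiation or kept unirradiated, then morphology examined by microscopy.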

[3] = system: AD293; assay: Cytotoxicity against human AD293 cells assessed as cell viability at 0.1 to 10 uM incubated for 24 hrs by MTT assay; assay type: toxicity, cell-based; conditions: ad293, 24 h, dose 0.1-10 µM
Method in brief: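 AD293 cells seeded at 4 × 10^4 cells/well in DMEM with 10% FBS. Next day, compound (100 nM, 1 μM, 10 μM) or vehicle added in serum-free DMEM for 24 h, no irradiation. MTT (5 mg/mL reagent) added for 3 h at 37 °C, formazan dissolved in DMSO, absorbance read at 590 nm. Triplicate wells, four independent experiments.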

[4] = Drug uptake in human AD293 cells assessed as increase in red fluorescence at 10 uM measured after 40 mins by fluorescence imaging based analysis; assay type: ADME, cell-based; conditions: ad293, 40 min
[5] = target: T1, Toll-like receptor 7 (Homo sapiens) (UniProt Q9NYK1); assay: Activation of TLR7 in human AD293 cells assessed as IkappaB-alpha degradation at 10 uM preincubated with NAC followed by compound addition and measured after 30 mins under 650nm red light irradiation by Western blot analysis; assay type: cell-based; conditions: filed as activator
T1 sequence (whole entry): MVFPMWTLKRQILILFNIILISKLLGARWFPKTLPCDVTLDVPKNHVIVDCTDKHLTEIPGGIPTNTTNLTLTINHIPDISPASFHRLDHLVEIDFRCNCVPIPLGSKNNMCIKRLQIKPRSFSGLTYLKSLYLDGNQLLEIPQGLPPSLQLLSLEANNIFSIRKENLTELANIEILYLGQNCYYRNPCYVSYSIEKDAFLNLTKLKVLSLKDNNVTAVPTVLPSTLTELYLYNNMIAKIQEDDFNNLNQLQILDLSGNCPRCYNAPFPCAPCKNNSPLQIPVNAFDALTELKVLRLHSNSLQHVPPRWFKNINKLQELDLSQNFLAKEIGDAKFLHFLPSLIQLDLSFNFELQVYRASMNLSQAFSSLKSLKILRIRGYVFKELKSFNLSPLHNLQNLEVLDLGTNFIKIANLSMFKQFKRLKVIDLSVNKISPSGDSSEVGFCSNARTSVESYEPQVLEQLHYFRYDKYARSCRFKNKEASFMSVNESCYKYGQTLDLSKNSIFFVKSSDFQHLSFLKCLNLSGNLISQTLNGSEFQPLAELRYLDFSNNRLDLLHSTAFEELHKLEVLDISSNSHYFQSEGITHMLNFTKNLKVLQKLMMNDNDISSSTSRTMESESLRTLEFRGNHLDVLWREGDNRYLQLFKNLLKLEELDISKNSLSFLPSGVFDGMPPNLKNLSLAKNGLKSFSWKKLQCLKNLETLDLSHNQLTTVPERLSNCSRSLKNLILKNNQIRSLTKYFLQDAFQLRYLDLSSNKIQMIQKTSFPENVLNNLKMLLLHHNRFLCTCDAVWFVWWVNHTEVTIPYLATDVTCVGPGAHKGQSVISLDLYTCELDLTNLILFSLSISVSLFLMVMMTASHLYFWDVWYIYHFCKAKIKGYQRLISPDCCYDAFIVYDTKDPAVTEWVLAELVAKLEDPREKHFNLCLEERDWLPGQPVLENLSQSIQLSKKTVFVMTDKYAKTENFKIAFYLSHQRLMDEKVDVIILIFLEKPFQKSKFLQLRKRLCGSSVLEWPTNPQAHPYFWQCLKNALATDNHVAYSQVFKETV
Method in brief: (§1)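 Stable TLR7-expressing AD293 line made by TLR7 plasmid transfection and hygromycin B selection (250 μg/mL, 10 days). Cells pretreated with N-acetyl-cysteine, then given 10 μM compound, with or without 30 min 650 nm red-light irradiation. Lysates run on 10% SDS-PAGE and blotted to PVDF. Total IκB probed (1:1000) with GAPDH loading control, ECL detection. Means of three experiments.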

[6] = target: T1, Toll-like receptor 7 (Homo sapiens); assay: Activation of TLR7 in human AD293 cells assessed as IkappaB-alpha degradation at 10 uM preincubated with NAC followed by compound addition and measured after 30 mins by Western blot analysis; assay type: cell-based; method in brief: as §1
[7] = Upregulation of TNF-alpha mRNA expression in mouse RAW264.7 cells assessed as fold change at 100 nM preincubated with NAC followed by compound addition and measured after 30 mins under 650nm LED light irradiation by real-time PCR analysis; assay type: functional; conditions: 0.5 h
Method in brief: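 RAW264.7 cells seeded at 0.3 million per 35 mm dish. Next day, pretreated with 10 mM N-acetyl-cysteine for 30 min, then given 100 nM compound and 650 nm LED light for 30 min. Total RNA taken 24 h later and reverse transcribed with random primers. SYBR real-time PCR run for 40 cycles (95/60/72 °C). Quantities calculated by the Ct method. Results given as fold change, means ± SD.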

[8] = Induction of superoxide anion radical assessed as DMPO-O2 radical adduct formation under dark condition measured after 10 mins by ESR spectra analysis; assay type: functional
Method in brief: (§2)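 ESR spectra recorded with DMPO as spin trap to detect superoxide and/or hydroxyl radical adducts, before and after 10 min irradiation of compound.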

[9] = Induction of hydroxyl radical assessed as DMPO-OH radical adduct formation under light irradiation measured after 10 mins by ESR spectra analysis; assay type: functional; method in brief: as §2
[10] = Phototoxicity in human A549 cells assessed as cell viability at 10 uM under 530 ot 650nm 30 mW LED light irradiation and measured after 72 hrs by CCK-8 method relative to control; assay type: functional; conditions: A549, light or radiation study, read-out: Activity
Method in brief: (§3)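 A549, HaCaT and HeLa cells seeded at 2 × 10^3 cells/well in phenol red-free DMEM with 10% FBS. After 24 h, medium replaced with 1% DMSO containing 10 μM compound. After 90 min, one plate kept dark and one exposed to 530 or 650 nm LED (30 mW) for 15 min. Plates incubated 72 h, then CCK-8 read at 450 nm. Viability taken relative to dark control. Triplicates (HaCaT six).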

[11] = Dark toxicity in human HeLa cells assessed as cell viability at 10 uM under dark condition and measured after 72 hrs by CCK-8 method relative to control; assay type: cell-based; conditions: read-out: Activity; method in brief: as §3
[12] = Thermal stability of compound in DMSO-d6 at 37.5 degree C measured after 2 days by 1H NMR spectroscopy analysis relative to control; assay type: physicochemical; conditions: 48 h; time 2 day
Method in brief: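 Compound in DMSO-d6 followed by 1H NMR. Degradation taken from the intensity of three signals (one resiquimod, one BODIPY, and the linkage NH), each relative to the DMSO-d6 internal standard, and the three averaged.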

[13] = Photorelease activity of the compound in DMSO-d6 measured within 90 mins under 660nm 400mW LED light by 1H NMR spectroscopy analysis relative to control; assay type: ADME; conditions: 1.5 h
[14] = Photorelease activity of the compound in aqueous solution at 30 uM under 647 nm 400mW LED light by 1H NMR spectroscopy analysis; assay type: ADME; conditions: buffer, time 10-40 min
[15] = Photorelease activity of the compound in aqueous solution at 30 uM under dark condition by 1H NMR spectroscopy analysis; assay type: ADME; conditions: buffer

CCOCc1nc2c(NC(=O)OCC3=C4C(C)=CC(/C=C/c5ccc(OCCOCCOCCOC)cc5)=[N+]4[B-](C)(C)n4c(/C=C/c5ccc(OCCOCCOCCOC)cc5)cc(C)c43)nc3ccccc3c2n1CC(C)(C)O
Activity [1]: 0.411
Activity [2]: inactive
Activity [3]: Non-toxic
Drug uptake [4]: Active
Activity [5]: Active
Activity [6]: inactive
fold change (FC) [7]: ~2
Activity [8]: inactive
Activity [9]: inactive
viability at 10 µM [10]: 55%
viability at 72 h, 10 µM [11]: 4%
Activity [12]: 11%
Activity [13]: ~ 90%
Activity [14]: Time-dependent-effect
Activity [15]: Not_active
